This is one part of a sample in which hits are shown more often than they occur.
RORA inh = inhibitors of orphan receptor RORA, primary screen, cell-based, luminescence; Nuclear receptor ROR-alpha (Homo sapiens), P35398; actives 0.43% (n = 65,000); CHO-K1 Gal4-RORA LBD luciferase reporter; inhibition, % at 10 µM;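 active = inhibition above the mean of all tested compounds plus 3 SD, cut at about 52% in these data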
Target sequence (P35398 whole entry, looked up, the tested form may be a part): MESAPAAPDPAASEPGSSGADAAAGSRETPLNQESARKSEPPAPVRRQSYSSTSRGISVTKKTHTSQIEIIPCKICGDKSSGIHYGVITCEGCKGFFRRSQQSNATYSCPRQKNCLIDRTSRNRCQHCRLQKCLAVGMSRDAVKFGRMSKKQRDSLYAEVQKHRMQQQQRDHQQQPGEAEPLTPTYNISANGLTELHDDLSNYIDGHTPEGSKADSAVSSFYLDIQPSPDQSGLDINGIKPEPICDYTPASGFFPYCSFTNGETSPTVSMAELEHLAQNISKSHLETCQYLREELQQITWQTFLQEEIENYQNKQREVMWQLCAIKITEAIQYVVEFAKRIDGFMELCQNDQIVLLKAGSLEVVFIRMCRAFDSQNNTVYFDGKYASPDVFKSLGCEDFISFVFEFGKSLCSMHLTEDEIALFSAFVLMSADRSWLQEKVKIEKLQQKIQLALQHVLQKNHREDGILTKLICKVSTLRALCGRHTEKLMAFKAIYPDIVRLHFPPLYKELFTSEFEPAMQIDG
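Test system: CHO-K1 cells with Gal4-hRORA LBD fusion and pG5-luc reporter | Timing: 20 h compound treatment, 37 °C | Detection: Luminescence from basal luciferase reporter expression | Read-out basis: % inhibition of basal luciferase versus +RORA/-RORA DMSO controls | Repeats: One measurement per compound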
Hits are given with their value.

Results for C=CCn1c(C#N)c(N)sc1=N ?
RORA inh: inactive

Results for COc1ccc(-n2c(SCC#N)nnc2-c2ccc(NS(=O)(=O)c3ccc(C)cc3)cc2)cc1 ?
RORA inh: inactive

How did Cc1cc(/C=N/n2cnnc2)c(C)n1-c1ccc(OCc2ccccc2F)cc1 do in these assays?
RORA inh: 62

What do the screens show for `Cc1ccc(-c2csc(N3CCC(NS(=O)(=O)c4ccc5c(c4)OCCO5)CC3)n2)cc1`?
RORA inh: 70

Results for CCCn1nnc(NC(=O)c2cc3ccccc3o2)n1 ?
RORA inh: inactive

Results for O=C(CCCc1c[nH]c2ccccc12)N1CCN(c2ccc(N3CCOCC3)nn2)CC1 ?
RORA inh: inactive

What do the screens show for `COc1ccc(NC(=O)c2cc3ccccc3o2)cc1`?
RORA inh: inactive

Results for CCOC(=O)c1cnn2c(C)cc(-c3ccccc3)nc12 ?
RORA inh: inactive

How did O=C(CSc1nc2ccccc2c(=O)n1Cc1ccco1)c1ccc(F)cc1 do in these assays?
RORA inh: inactive

How did COc1cccc(C2/C(=C(/O)c3ccccc3)C(=O)C(=O)N2CCCC(=O)O)c1 (stereo unspecified) do in these assays?
RORA inh: inactive

What do the screens show for `CC1(C)Cc2c(sc3nc4n(c(=N)c23)CCC4)CO1`?
RORA inh: inactive

Results for Cc1cc(-n2nc(C)cc2C)nc(NS(=O)(=O)c2ccccc2)n1 ?
RORA inh: inactive

What do the screens show for `Cc1ccc(-n2nnnc2SCC(=O)N2CCN(C(=O)c3ccco3)CC2)c(C)c1`?
RORA inh: inactive

How did COc1cccc(NC(=O)c2nnn(Cc3ccc(Br)cc3F)c2N)c1 do in these assays?
RORA inh: inactive

Results for CCc1ccc(-c2nnn(CCC(=O)OC)n2)cc1 ?
RORA inh: 53

What do the screens show for `Cn1nnc(NC(=O)CSc2ccc(Cl)cc2)n1`?
RORA inh: inactive

How did CC1CCCCN1C(=O)C1CC(c2ccc(F)cc2)=NO1 (stereo unspecified) do in these assays?
RORA inh: inactive

What do the screens show for `CCOc1ccc(CCNC(=O)C(O)c2ccccc2)cc1` (stereo unspecified)?
RORA inh: inactive

What do the screens show for `CN(C)/C=N/c1cnc(C(=O)c2ccc(Cl)cc2)n1C`?
RORA inh: inactive

Results for Cc1ccc(C)c(-c2nc3cc(N)ccc3o2)c1 ?
RORA inh: inactive

Results for COc1ccc(CCNc2c(C)c(C)nc3ncnn23)cc1 ?
RORA inh: 78

How did CCc1ccc(NC(=O)N(CCCN2CCOCC2)C(C)c2cc3cccc(OC)c3o2)cc1 (stereo unspecified) do in these assays?
RORA inh: inactive

Results for O=c1oc2ccccc2n1CSc1nc2ccccc2s1 ?
RORA inh: inactive

What do the screens show for `O=C(CCCNS(=O)(=O)c1cccc2nsnc12)NCc1ccc(F)cc1`?
RORA inh: inactive

Results for O=C(CSc1cn(Cc2ccccc2)c2ccccc12)Nc1nccs1 ?
RORA inh: inactive

Results for O=C(C1CCCN(S(=O)(=O)c2cccs2)C1)N1CCN(C2CCCCC2)CC1 (stereo unspecified) ?
RORA inh: inactive

Results for CC1(C)OC(=O)N(c2cccnc2)C1(C)O (stereo unspecified) ?
RORA inh: inactive

How did Oc1c(CN2CCCCC2)cc(COCc2ccccc2)c2cccnc12 do in these assays?
RORA inh: 53

How did O=C(O)CNC1=NCCC1 do in these assays?
RORA inh: inactive

Results for CCOc1ccccc1C1C(C(=O)Nc2ccc(OC)cc2)=C(C)Nc2nc(CCCO)nn21 (stereo unspecified) ?
RORA inh: inactive

Results for Cc1csc(NC(=O)CSc2nnc(-c3ccoc3C)o2)n1 ?
RORA inh: inactive

How did CC(C)Cn1c(N)c(C(=O)CSc2ccc3c(c2)OCCO3)c(=O)n(C)c1=O do in these assays?
RORA inh: 78

Results for CCOC(=O)N1CCC(NC(=O)Cn2ncc3c4ccccc4n(C)c3c2=O)CC1 ?
RORA inh: inactive

What do the screens show for `Cc1cccc(NC(=O)c2cc3ccccc3c(=O)o2)n1`?
RORA inh: inactive

Results for COc1ccccc1N1CCN(C(=O)c2cccc(N3C(=O)NC4CC3(C)Oc3ccccc34)c2)CC1 (stereo unspecified) ?
RORA inh: inactive

How did CC(=O)c1ccc(NC(=O)CSc2nnc(Cn3c(=O)sc4ccccc43)n2C)cc1 do in these assays?
RORA inh: inactive

What do the screens show for `Cc1cc(C)nc(Sc2c(F)c(F)c(C(F)(F)F)c(F)c2F)n1`?
RORA inh: inactive

How did CC(=O)NS(=O)(=O)c1ccc(NC(=O)CCC2CCCC2)cc1 do in these assays?
RORA inh: inactive

How did Cn1nnc(NC(=O)CSc2nnnn2-c2ccc(F)cc2)n1 do in these assays?
RORA inh: inactive

Results for COc1ccc2oc(=O)c(C(=O)N3CCc4ccccc43)cc2c1 ?
RORA inh: inactive

What do the screens show for `N#Cc1c(NC(=O)COC(=O)C2CC3C=CC2C3)oc(-c2ccccc2)c1-c1ccccc1` (stereo unspecified)?
RORA inh: inactive

How did CCn1c(=O)cc(NC2=NCC(C)CN2c2cccc(Cl)c2)n(C)c1=O (stereo unspecified) do in these assays?
RORA inh: inactive

What do the screens show for `CCOc1ccc(C(=O)Nc2ccc(Cl)cn2)cc1Cl`?
RORA inh: inactive

How did Cc1cc(C)n(-c2nc(C)nc(N)n2)n1 do in these assays?
RORA inh: inactive

How did Cn1c(-c2ccc(Br)o2)nc2ccccc21 do in these assays?
RORA inh: inactive

Results for CC(=O)c1ccc(N2CCN(CCC#N)CC2)c(F)c1 ?
RORA inh: inactive

Results for O=C(Nc1ccc(-c2nc3ccccc3o2)cc1)c1ccc2c(c1)OCO2 ?
RORA inh: inactive

Results for COc1ccc2c(c1)[nH]c1c(N3CCN(Cc4ccc5c(c4)OCO5)CC3)ncnc12 ?
RORA inh: 72.2

How did COc1ccccc1N1CCN(c2ncnc3c2oc2ccccc23)CC1 do in these assays?
RORA inh: inactive

What do the screens show for `O=C(Cn1ccc2ccccc2c1=O)N1CCN(Cc2ccc3c(c2)OCO3)CC1`?
RORA inh: inactive

What do the screens show for `N/C(=N\S(=O)(=O)c1ccc(Cl)s1)c1ccccc1`?
RORA inh: inactive

Results for Cc1cc(C)n(Cc2ccc(C(=O)NCCC3=CCCCC3)o2)n1 ?
RORA inh: inactive

Results for Cc1nnc(SCC(=O)N2CCc3ccccc32)s1 ?
RORA inh: inactive

Results for c1ccc(CNc2ncnc3ccccc23)cc1 ?
RORA inh: 56.3

Results for Cc1ccc2c(c1)nnn2C1CCN(S(C)(=O)=O)CC1 ?
RORA inh: inactive

How did COc1cccc(NC(=O)Cc2nnc(SCC(=O)c3ccccc3)n2C)c1 do in these assays?
RORA inh: inactive

What do the screens show for `CCn1c(-c2ccc(N(C)C)cc2)nc2ccccc21`?
RORA inh: inactive

What do the screens show for `Cc1cc(C)n2nc(SCC(=O)c3cc(C)n(-c4cc(C)on4)c3C)nc2n1`?
RORA inh: 55

What do the screens show for `O=C(C1CC1)N1CCN=C1SCc1ccccc1Cl`?
RORA inh: inactive

Results for COc1ccc(N(C(=O)Cn2nnc3ccccc32)C(C(=O)NCc2ccco2)c2ccc(C)o2)cc1 (stereo unspecified) ?
RORA inh: inactive

How did Cc1cccc(NC(=O)Nc2ccc(C#N)cc2)n1 do in these assays?
RORA inh: 60

What do the screens show for `Cc1ccc2c(c1)N(CC(=O)NCCc1c[nH]c3ccccc13)C(=O)CO2`?
RORA inh: inactive

What do the screens show for `COc1ccc(CNc2cc(C)nc3ncnn23)c(OC)c1`?
RORA inh: 67.0
